Data on one compound can be found in ChEMBL document CHEMBL4422626, “Optimization of novel benzofuro[3,2-b]pyridin-2(1H)-one derivatives as dual inhibitors of BTK and PI3Kδ” (Eur J Med Chem, 2019).

Activity calls are given as the source filed them. The rule behind the calls is not given here.

In general, inhibition refers to how much of the control response was suppressed. Broadly, the IC50 is the midpoint of a concentration-inhibition curve. A low value points to greater potency in that assay.

For assay [1], the target named is T1, Phosphatidylinositol 4,5-bisphosphate 3-kinase catalytic subunit delta isoform (Homo sapiens) (UniProt O00329).
T1 sequence (whole entry): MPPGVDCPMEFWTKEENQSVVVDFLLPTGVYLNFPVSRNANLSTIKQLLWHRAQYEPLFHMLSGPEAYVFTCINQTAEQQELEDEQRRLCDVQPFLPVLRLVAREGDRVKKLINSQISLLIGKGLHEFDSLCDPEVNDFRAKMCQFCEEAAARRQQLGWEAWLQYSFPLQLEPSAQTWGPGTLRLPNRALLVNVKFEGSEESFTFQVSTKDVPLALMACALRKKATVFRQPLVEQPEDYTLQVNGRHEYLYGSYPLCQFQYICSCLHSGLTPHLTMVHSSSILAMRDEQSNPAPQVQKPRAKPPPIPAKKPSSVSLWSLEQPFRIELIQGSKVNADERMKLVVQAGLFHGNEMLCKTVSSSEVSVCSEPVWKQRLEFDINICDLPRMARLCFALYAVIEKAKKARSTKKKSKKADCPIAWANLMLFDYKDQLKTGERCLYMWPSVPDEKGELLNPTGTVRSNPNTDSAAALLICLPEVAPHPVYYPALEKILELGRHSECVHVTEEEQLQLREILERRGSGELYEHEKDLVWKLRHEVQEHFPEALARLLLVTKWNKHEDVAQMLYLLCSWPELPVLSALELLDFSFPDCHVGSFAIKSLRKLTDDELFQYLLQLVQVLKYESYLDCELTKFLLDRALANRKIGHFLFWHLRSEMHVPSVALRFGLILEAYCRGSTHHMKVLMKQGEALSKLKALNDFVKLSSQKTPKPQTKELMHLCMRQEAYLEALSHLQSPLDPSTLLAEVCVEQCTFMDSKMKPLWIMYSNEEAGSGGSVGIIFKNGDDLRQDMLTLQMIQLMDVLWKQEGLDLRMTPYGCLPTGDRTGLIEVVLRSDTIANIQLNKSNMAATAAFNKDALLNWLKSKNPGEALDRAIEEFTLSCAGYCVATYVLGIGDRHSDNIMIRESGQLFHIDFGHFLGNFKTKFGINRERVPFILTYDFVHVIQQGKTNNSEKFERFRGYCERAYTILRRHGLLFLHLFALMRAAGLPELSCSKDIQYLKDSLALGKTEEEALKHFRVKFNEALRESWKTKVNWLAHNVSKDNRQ
Briefly: Inhibition of PI3Kdelta in human Ramos cells assessed as reduction in Akt phosphorylation at Ser473 residues at 0.25 to 4 uM after 4 hrs by Western blot analysis. In kind it is cell-based. The method in brief: (§1)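 Cells were treated with compound for 4 h, then stimulated or not with anti-human IgM F(ab')2. They were lysed in Tris-Cl pH 6.8/4% SDS/glycerol/β-mercaptoethanol buffer on ice and protein was quantified by BCA. Equal protein was run on 12% SDS-PAGE and transferred to PVDF. Blots were probed with specific primary antibodies overnight at 4 °C and HRP secondaries 1 h at 37 °C, with ECL detection.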
Background: Immunoblotting shows a protein as a band on a membrane.

Assay [2] concerns the target T1, Phosphatidylinositol 4,5-bisphosphate 3-kinase catalytic subunit delta isoform (Homo sapiens). Briefly: Inhibition of PI3Kdelta (unknown origin) at 200 nM by ADP-gloassay relative to control. The method in brief: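 PI3Kδ was tested with the PI3K-Glo Class I Profiling Kit and a luminescence read-out, following the manufacturer's protocol. Each compound was tested at a single concentration of 200 nM and expressed as percent inhibition versus control.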
(In general: ADP-Glo turns the ADP formed in a reaction into a luminescent signal.)

Assay [3] has the same target. The assay can be described thus: Inhibition of PI3Kdelta in human Ramos cells assessed as reduction in mTOR phosphorylation at Ser2481 residues at 0.25 to 4 uM after 4 hrs by Western blot analysis. In kind it is cell-based. The method in brief: as §1
For assay [4], the target named is Phosphatidylinositol 4,5-bisphosphate 3-kinase catalytic subunit gamma isoform (Homo sapiens, UniProt P48736). Briefly: Inhibition of PI3Kgamma (unknown origin) by ADP-gloassay. The method in brief:
(§2)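 PI3K isoform activity was measured with the PI3K-Glo Class I Profiling Kit, a luminescent ADP-Glo-type read-out, following the manufacturer's protocol. Compounds were tested over 1 nM–5 μM to give IC50 values.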

Assay [5] concerns the target T2, Tyrosine-protein kinase BTK (Homo sapiens, UniProt Q06187). Briefly: Inhibition of BTK (unknown origin) by ADP-gloassay.
Assay [6] has as its target T3, Phosphatidylinositol 4,5-bisphosphate 3-kinase catalytic subunit delta isoform (Homo sapiens, UniProt O00329).
T3 sequence (O00329 whole entry): T1 sequence (whole entry)
Briefly: Inhibition of PI3Kdelta (unknown origin) by ADP-gloassay. The method in brief:
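PI3K isoform activity was measured with the PI3K-Glo Class I Profiling Kit, a luminescent ADP-Glo-type read-out, following the manufacturer's protocol.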

Assay [7] addresses Phosphatidylinositol 4,5-bisphosphate 3-kinase catalytic subunit alpha isoform (Homo sapiens, UniProt P42336). Briefly: Inhibition of PI3Kalpha (unknown origin) by ADP-gloassay. The essentials: as §2
Assay [8] concerns Ramos. Briefly: Cell cycle arrest in human Ramos cells assessed as accumulation at G0/G1 phase at 5 uM after 48 hrs by propidium iodide staining based flow cytometric analysis (reference value: 24.65%). In kind it is functional.
In assay [9] the test system is Ramos. Briefly: Cell cycle arrest in human Ramos cells assessed as accumulation at S phase at 5 uM after 48 hrs by propidium iodide staining based flow cytometric analysis (reference value: 71.08%). In kind it is functional. On the technique in general: In flow cytometry, cells or beads pass a laser one at a time.
A further assay has as its system Raji. Briefly: Antiproliferative activity against human Raji cells after 48 hrs by CCK8 assay. In kind it is functional, cell-based. The method in brief:
(§3)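 Raji and Ramos cells grown in RPMI1640 or IMDM with 10% FBS, 37 °C, 5% CO2. Seeded at 3000-5000 cells/well and left 12-24 h before dosing. Several compound concentrations given for 48 h. CCK-8 then added for 4 h and OD read at 450 nm. IC50 is the concentration giving 50% cell death versus control, calculated from inhibition ratios.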

In assay [10] the test system is Ramos. Briefly: Cell cycle arrest in human Ramos cells assessed as accumulation at apoptotic phase at 5 uM after 48 hrs by propidium iodide staining based flow cytometric analysis (reference value: 5.03%). The class given is functional.
In assay [11] the test system is Ramos. The assay can be described thus: Antiproliferative activity against human Ramos cells after 48 hrs by CCK8 assay. The class given is functional, cell-based. The method in brief:
as §3

In assay [12] the test system is Ramos. Briefly: Induction of apoptosis in human Ramos cells assessed as necrotic cells at 5 uM after 48 hrs by Annexin-V-FITC/propidium iodide staining based flow cytometric analysis (reference value: 1.11%). In kind it is functional.
The test system of assay [13] is Ramos. Briefly: Induction of apoptosis in human Ramos cells assessed as late apoptotic cells at 5 uM after 48 hrs by Annexin-V-FITC/propidium iodide staining based flow cytometric analysis (reference value: 0.98%). In kind it is functional.
Assay [14] relates to Ramos. The assay can be described thus: Induction of apoptosis in human Ramos cells assessed as early apoptotic cells at 5 uM after 48 hrs by Annexin-V-FITC/propidium iodide staining based flow cytometric analysis (reference value: 1.08%). In kind it is functional.
For assay [15], the target named is Phosphatidylinositol 4,5-bisphosphate 3-kinase catalytic subunit beta isoform (Homo sapiens, UniProt P42338). The assay can be described thus: Inhibition of PI3Kbeta (unknown origin) by ADP-gloassay. The essentials:
as §2

The target of assay [16] is Serine/threonine-protein kinase mTOR (Homo sapiens, UniProt P42345). Briefly: Inhibition of mTOR (unknown origin) by ADP-gloassay.
The subject of assay [17] is Ramos. Briefly: Cell cycle arrest in human Ramos cells assessed as accumulation at G2/M phase at 5 uM after 48 hrs by propidium iodide staining based flow cytometric analysis (reference value: 4.26%). The class given is functional.
The test system of assay [18] is Ramos. Briefly: Induction of apoptosis in human Ramos cells assessed as viable cells at 5 uM after 48 hrs by Annexin-V-FITC/propidium iodide staining based flow cytometric analysis (reference value: 96.83%). The class given is functional. Conditions: read-out: Activity.
The target in assay [19] is T2, Tyrosine-protein kinase BTK. Conditions: at 200 nM.

T2 sequence (Q06187 whole entry, canonical isoform): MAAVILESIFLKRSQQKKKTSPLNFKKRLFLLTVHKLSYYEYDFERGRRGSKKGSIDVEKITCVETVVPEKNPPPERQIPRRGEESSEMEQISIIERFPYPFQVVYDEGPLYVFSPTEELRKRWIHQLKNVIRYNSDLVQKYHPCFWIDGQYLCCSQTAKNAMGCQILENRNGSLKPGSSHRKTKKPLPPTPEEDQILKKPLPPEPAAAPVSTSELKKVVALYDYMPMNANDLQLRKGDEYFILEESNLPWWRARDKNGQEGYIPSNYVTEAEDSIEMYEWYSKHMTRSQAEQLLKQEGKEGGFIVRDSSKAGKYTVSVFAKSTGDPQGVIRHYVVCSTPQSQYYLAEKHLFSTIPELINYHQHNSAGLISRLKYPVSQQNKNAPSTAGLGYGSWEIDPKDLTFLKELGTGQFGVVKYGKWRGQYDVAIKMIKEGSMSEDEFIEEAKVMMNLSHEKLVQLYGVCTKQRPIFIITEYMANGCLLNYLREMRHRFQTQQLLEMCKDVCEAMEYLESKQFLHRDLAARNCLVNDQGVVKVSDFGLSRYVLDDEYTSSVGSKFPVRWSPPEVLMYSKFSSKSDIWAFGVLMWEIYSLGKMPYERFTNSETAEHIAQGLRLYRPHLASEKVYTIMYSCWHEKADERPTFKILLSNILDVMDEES
Phosphatidylinositol 4,5-bisphosphate 3-kinase catalytic subunit gamma isoform, sequence (P48736 whole entry, canonical isoform): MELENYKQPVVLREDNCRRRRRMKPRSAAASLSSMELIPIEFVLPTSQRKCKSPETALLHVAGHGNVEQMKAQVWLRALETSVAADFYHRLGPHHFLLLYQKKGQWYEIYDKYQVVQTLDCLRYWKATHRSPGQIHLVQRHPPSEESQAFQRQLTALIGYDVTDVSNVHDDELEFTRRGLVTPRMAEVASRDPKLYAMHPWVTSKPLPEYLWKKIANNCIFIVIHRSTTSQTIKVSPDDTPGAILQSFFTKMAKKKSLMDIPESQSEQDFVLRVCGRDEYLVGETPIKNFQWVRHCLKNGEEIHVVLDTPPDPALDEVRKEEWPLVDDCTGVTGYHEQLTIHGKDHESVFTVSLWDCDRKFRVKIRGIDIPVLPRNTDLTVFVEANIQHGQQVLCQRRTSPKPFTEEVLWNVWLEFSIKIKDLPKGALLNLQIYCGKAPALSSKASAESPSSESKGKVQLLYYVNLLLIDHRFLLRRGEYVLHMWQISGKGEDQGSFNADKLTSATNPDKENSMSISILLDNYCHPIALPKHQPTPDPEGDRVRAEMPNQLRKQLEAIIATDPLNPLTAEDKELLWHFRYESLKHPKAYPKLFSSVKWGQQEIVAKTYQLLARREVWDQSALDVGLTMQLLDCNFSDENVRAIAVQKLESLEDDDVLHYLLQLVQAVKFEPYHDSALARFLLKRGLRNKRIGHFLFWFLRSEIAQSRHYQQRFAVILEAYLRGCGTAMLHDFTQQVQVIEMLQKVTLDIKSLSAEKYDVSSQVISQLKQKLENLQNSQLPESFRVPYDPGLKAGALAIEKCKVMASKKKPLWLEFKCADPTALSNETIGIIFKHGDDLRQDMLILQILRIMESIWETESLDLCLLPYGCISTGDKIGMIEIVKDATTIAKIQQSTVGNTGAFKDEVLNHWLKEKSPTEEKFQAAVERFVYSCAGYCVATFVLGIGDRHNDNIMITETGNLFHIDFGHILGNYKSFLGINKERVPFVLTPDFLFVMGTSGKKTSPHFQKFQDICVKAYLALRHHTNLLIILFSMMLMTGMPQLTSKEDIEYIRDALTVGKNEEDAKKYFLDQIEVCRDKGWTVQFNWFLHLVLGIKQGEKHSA
Phosphatidylinositol 4,5-bisphosphate 3-kinase catalytic subunit alpha isoform, sequence (P42336 whole entry, canonical isoform): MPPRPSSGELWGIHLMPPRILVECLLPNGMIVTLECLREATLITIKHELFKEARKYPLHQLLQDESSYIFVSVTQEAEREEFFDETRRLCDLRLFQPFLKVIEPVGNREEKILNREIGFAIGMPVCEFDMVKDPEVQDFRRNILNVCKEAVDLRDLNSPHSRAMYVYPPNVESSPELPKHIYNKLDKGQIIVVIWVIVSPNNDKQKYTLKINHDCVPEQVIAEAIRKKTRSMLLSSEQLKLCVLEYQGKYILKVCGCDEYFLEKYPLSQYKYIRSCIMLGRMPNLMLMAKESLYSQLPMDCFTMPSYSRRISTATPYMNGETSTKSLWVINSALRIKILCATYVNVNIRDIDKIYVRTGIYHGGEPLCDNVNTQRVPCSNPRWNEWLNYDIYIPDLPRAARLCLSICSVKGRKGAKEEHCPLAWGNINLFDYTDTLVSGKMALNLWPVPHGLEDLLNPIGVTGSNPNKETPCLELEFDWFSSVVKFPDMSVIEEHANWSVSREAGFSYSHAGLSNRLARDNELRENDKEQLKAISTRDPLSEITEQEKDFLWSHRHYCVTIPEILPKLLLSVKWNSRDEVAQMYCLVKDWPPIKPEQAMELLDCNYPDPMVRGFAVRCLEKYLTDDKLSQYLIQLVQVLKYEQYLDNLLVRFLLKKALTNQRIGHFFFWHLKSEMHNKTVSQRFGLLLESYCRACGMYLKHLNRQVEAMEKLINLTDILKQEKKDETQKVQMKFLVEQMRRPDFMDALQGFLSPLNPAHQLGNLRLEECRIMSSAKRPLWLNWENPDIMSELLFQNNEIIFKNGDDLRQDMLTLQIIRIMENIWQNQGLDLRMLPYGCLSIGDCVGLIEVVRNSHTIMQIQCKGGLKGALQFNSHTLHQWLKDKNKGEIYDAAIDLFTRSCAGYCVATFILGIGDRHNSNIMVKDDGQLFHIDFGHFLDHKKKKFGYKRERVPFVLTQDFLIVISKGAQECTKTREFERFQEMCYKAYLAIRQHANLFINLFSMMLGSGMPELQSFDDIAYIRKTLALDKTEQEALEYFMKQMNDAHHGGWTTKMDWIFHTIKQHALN
Phosphatidylinositol 4,5-bisphosphate 3-kinase catalytic subunit beta isoform, sequence (P42338 whole entry, canonical isoform): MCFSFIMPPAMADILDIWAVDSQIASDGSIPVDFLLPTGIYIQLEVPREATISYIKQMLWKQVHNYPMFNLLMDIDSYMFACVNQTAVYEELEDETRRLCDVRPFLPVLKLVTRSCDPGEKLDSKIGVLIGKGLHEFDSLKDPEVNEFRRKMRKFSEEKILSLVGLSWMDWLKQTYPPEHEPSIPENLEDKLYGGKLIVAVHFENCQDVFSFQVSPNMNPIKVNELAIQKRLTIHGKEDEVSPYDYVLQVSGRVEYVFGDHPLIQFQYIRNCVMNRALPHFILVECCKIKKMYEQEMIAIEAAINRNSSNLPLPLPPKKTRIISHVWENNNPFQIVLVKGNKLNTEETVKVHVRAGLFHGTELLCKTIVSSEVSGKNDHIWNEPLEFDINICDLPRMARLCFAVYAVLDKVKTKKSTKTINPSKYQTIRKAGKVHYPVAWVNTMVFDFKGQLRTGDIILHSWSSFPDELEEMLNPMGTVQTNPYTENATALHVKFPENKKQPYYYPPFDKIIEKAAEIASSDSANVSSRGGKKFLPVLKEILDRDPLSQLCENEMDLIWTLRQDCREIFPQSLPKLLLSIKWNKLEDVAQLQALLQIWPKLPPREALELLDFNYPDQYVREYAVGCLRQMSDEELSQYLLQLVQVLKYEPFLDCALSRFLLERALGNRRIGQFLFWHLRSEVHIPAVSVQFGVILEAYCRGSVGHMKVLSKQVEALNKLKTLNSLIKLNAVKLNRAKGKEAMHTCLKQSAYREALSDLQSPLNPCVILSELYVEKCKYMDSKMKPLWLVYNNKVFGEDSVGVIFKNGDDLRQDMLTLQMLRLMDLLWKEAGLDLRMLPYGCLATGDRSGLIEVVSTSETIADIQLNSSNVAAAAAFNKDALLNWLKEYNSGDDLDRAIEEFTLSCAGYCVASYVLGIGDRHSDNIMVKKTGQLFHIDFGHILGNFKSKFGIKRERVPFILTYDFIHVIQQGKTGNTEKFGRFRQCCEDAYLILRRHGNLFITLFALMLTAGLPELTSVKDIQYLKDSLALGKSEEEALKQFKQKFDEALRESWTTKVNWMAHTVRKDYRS

Consider `C=CC(=O)Nc1cccc(-n2c(=O)ccc3oc4ccc(-c5cccnc5)cc4c32)c1`, for which the inhibition entry in [1] and in assay [3] was “Active” in each case. Moreover, the inhibition in assay [2] amounted to 58.1%; in [19] it was 86.8%. In addition, the IC50 in assay [4] was found to be 2.18 µM; in [5] it was 0.074 µM; in assay [6], 0.17 µM; in [7], 0.855 µM; in the assay on Raji, 2.1 µM; with Ramos [11] it was 2.65 µM. Also, the IC50 was 2.82 µM in [15] and more than 10 µM in [16]. The Activity in the assay with Ramos [8] was determined as 60.8%; with Ramos [9], 34.56%; in the assay with Ramos [10], 55.36%; with Ramos [12] it was 0.67%; in the assay on Ramos [13] it was 52.16%; in the assay with Ramos [14], 37.62%. Besides, the Activity with Ramos [17] was 4.64%. In addition, the viability at 5 µM with Ramos [18] came out at 9.55%.
